This passage reports inhibition results from PubChem BioAssay AID624466 (The Scripps Research Institute Molecular Screening Center, 2012).

Values joined by “and” are separate entries in the source; they are usually repeats but may differ in a detail not shown here. Identical values can stand only once. Screen size: about 360,000 compounds; about 5,400 (1.5%) were called active. For the sample, actives were picked, then their nearest neighbours and some compounds at random. A number with no mark means an inactive call.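 How the source made its calls: active means inhibition above a per-plate cutoff, the mean inhibition of test compounds on that plate plus 3 SD (cut at about 49% in these data); inactive means the rest.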

Sequence of Trace amine-associated receptor 1 (Homo sapiens) (Q96RJ0 whole entry, looked up): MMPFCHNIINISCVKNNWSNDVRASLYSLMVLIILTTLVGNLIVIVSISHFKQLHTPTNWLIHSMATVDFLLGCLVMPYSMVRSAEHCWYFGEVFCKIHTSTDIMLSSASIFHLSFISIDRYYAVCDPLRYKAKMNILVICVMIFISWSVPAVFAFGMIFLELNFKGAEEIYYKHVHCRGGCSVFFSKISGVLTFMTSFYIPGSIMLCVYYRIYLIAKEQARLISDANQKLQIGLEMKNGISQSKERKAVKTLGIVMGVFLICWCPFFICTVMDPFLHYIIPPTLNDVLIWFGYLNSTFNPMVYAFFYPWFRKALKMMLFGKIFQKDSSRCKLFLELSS

This test concerns the target Trace amine-associated receptor 1 (Homo sapiens) (UniProt Q96RJ0). The experiment in a line: human TAAR1 antagonists, primary screen, Fluo-8 calcium fluorescence, CHO RD-HGA16 cells (AID 624466).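 Further: 0% = DMSO plus EC80 beta-PEA response and 100% = DMSO alone without agonist.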 The note with it: CHO RD-HGA16 TAAR1, Fluo-8 calcium fluorescence, antagonist; at 3 µM; hits give high values. An outline of the steps:
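Test system: CHO RD-HGA16 cells bearing hTAAR1 | Reagent: β-PEA, EC80 | Compound dosing: 3 µM, single point | Schedule: Dye loading 75 min at 37 °C, then 30 min room temperature | Signal: Calcium fluorescence with Fluo-8 | Evaluation: Percent inhibition of PEA-evoked calcium signal, max/basal emission ratio | Control set: DMSO-only wells and EC80 β-PEA-stimulated wells | Repeats: Singlicate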
What is called inhibition is the drop in the measured response relative to a control, in per cent. Turning to `COc1cccc(/C=C(/CC(=O)Nc2ccc(N3CCOCC3)cc2)c2nc3ccccc3s2)c1`, the inhibition is -10.9%.

With `CCOC(=O)C1CCCN(C(=O)c2cccc(S(=O)(=O)N3CCOCC3)c2)C1` (stereo not given), the inhibition was -16.4%.

Take `Cc1ccc(NC(=O)COC(=O)CNC(=O)c2ccc(Cl)cc2Cl)cc1S(=O)(=O)N1CCOCC1`: the inhibition is -20.3%.

Regarding `COc1ccc2nc3n(c(=O)c2c1)-c1ccc(Cl)cc1C(=O)NC3Cc1ccccc1` (stereo not given), the inhibition was 25.3%.

Regarding `CCN(CC)c1ccc(NC(=O)c2ccc(Cl)nc2)cc1`, the inhibition was 6.5%.

Take `C=CCN=C1NC(c2cccc(C(F)(F)F)c2)C(C(=O)OC)=C(C)N1C` (stereo not given): the inhibition is 5.15%.

Turning to `O=C1/C(=C\c2ccc([N+](=O)[O-])cc2)CS(=O)(=O)C/C1=C/c1ccc([N+](=O)[O-])cc1`, the inhibition is 36.7%.

As to `CCOC(=O)N1C(=O)C[C@](Sc2ccc(C)cc2)(C(=O)OC)[C@H]1c1ccccc1`, the inhibition was 6.96%.

`COc1ccccc1N1CCN(C(=O)Cn2nnc(-c3cccs3)n2)CC1`: the inhibition was 2.09%.

As to `COc1ccc2[nH]cc(/C=C(/C#N)S(=O)(=O)c3ccccc3)c2c1`, the inhibition was 51% (active).

Regarding `COc1ccc(C(=O)CCC(=O)Nc2cccnc2)c(OC)c1`, the inhibition was -6.73%.

For the molecule `COC(=O)c1ccc2c(c1)S(=O)(=O)NC2C` (stereo not given), the inhibition was 4.99%.

For the molecule `COc1ccc(CCNC(=O)c2nnc(CS(=O)(=O)c3ccccc3)o2)cc1OC`, the inhibition is -2.06%.

On to `COC(=O)C[C@@H]1C=C[C@@H](NC(=O)c2cccnc2)[C@@H](CO)O1`, for which the inhibition is -15.9%.

Consider `O=C(NCCN1CCOCC1)Nc1cccc(Cl)c1`, for which the inhibition is -1.82%.

Consider `CN1CCN(c2ccc3c(c2)OC[C@H](Cc2ccccc2)NS3(=O)=O)CC1`, for which the inhibition is -0.38%.

For the molecule `COc1ccccc1N1CCN(C(=O)c2cn(-c3ccccc3)nc2-c2cccnc2)CC1`, the inhibition was 22.2%.

Consider `C[C@@H]1ON(C)[C@H]2C[C@H]3c4cc(N5CCOCC5)ccc4CCN3C[C@@H]12`, for which the inhibition is -3.17%.

Turning to `CCCNC(=O)C1CC(=O)N(c2ccc(OCC(=O)Nc3cccc(C)c3C)cc2)C1` (stereo not given), the inhibition was -17.9%.

On to `COC(=O)C1(C(=O)OC)C/C=C\CN(S(=O)(=O)c2ccccc2[N+](=O)[O-])CCC1`, for which the inhibition is -2.45%.

In the case of `COC(=O)C1=C(C)N(Cc2ccc(C(F)(F)F)cc2)C(=NCc2ccccc2)NC1c1ccccc1C(F)(F)F` (stereo not given), the inhibition was -9.36%.

As to `CCCC(C)NC(=O)C1CCN(C(=O)C2CC(=O)N(c3ccc(C)cc3)C2)CC1` (stereo not given), the inhibition is 3.73%.

On to `CCOc1cc(/C=N/NC(=O)c2cc(-c3ccccc3)nc3ccccc23)ccc1O`, for which the inhibition was 51.5% (active).

For the molecule `COc1ccc(OC)c2[nH]c(=O)c(CCNC(=O)C(=O)c3c[nH]c4ccccc34)cc12`, the inhibition is 64.7% (active).

Turning to `COc1ccc(N2CCN(C(=O)c3ccc(N4CCCCS4(=O)=O)cc3)CC2)cc1`, the inhibition is -21.9%.

Regarding `CC(=O)N1Cc2cc(C(=O)NCc3cccc(F)c3)nc(-c3cccc(C4=CCCC4)c3)c2[C@H]1CCO`, the inhibition is -5.18%.

`Cc1cc(C(C)(C)C)oc1C(=O)N(CC(=O)NC1CCCC1)Cc1ccc(Cl)cc1`: the inhibition was 56.4% (active).

Turning to `CNS(=O)(=O)c1cccc(C(=O)OCC(=O)N2c3ccccc3NC(=O)C2(C)C)c1`, the inhibition is 0.12%.

Take `COc1cc(OC)c(C(=O)NNC(=O)c2ccc(NS(=O)(=O)c3cccs3)cc2)cc1OC`: the inhibition is -17.5%.

For `CC(C)c1c(C(=O)N/N=C/c2ccccc2C(=O)O)nnn1-c1nonc1N`, the inhibition is -11.8%.

On to `COc1ccc(C(C(=O)NCc2ccccc2)N(Cc2cccs2)C(=O)c2cnccn2)cc1` (stereo not given), for which the inhibition is 53.3% (active).

`CS(=O)(=O)c1ccc(-c2nnn(CC(=O)Nc3ccc4c(c3)OCCO4)n2)cc1`: the inhibition was 21%.

`COc1cccc(-c2cnc3c(NC(C)=O)cc(-c4cc(F)ccc4OC)cn23)c1`: the inhibition is 56.7% (active).

For the molecule `COc1cc(OC)c(-n2cc(-c3ccc(Cl)cc3)[nH]c2=O)cc1Cl`, the inhibition is 85.5% (active).

Regarding `O=S(=O)(c1cccs1)N1CCCc2nc(-c3ccc(Br)cc3)ccc21`, the inhibition was 58% (active).

Take `CCN1C(=O)N[C@@H]2C[C@H](C(=O)N3CCCC3)[C@H](C)[C@H](c3ccccc3)C[C@@H]21`: the inhibition is 6%.

On to `COc1ccc(Cl)cc1N(CC(=O)N/N=C/c1ccc(OCC(N)=O)cc1)S(C)(=O)=O`, for which the inhibition is 6.35%.

For the molecule `Cc1ccc(NC(=O)C(=O)NCc2ccc(/C=N/NC(=O)c3c(C)nc4cc(C)ccn34)o2)cc1`, the inhibition was -9.86%.

Regarding `S=C(NN=C1CCN(Cc2ccccc2)CC1)NC1CCCCC1`, the inhibition was -2.21%.

On to `C[C@H](NC(=O)[C@@H]1CCCN1C(=O)[C@@H]1CCCN1C(=O)c1ccccc1)c1ccccc1`, for which the inhibition was 2.01%.

For `C=CCN1C(=O)N(Cc2ccccc2)c2ccccc2S1(=O)=O`, the inhibition is -0.33%.

In the case of `CNC(=O)c1[nH]cnc1C(=O)N[C@@H](CC(C)C)C(=O)OCc1ccccc1`, the inhibition was 23.5%.

As for `CC(=O)n1cc([C@@H]2C=C(C(=O)N3CCN(Cc4ccc5c(c4)OCO5)CC3)O[C@H](OCc3ccc(CO)cc3)C2)c2ccccc21`, the inhibition was 49.4% (active).

As to `CN=C1SC(CC(=O)Nc2ccc(C(=O)O)cc2)C(=O)N1C` (stereo not given), the inhibition was -12.5%.

On to `Cc1c(NS(=O)(=O)c2cccc(C(=O)Nc3ccc(SC(F)F)cc3)c2)c(=O)n(-c2ccccc2)n1C`, for which the inhibition was 51.8% (active).

For the molecule `COc1cccc(-c2cc(CNC(=O)[C@@H](Cc3ccccc3)NC(=O)[C@H]3O[C@@H](n4cnc(C(N)=O)n4)[C@H](O)[C@@H]3O)no2)c1`, the inhibition is -23.1%.

On to `Cc1ccc(Cn2cc(CN3CC(N4CCN(C)CC4)CS3(=O)=O)nn2)cc1` (stereo not given), for which the inhibition is -10.1%.

Regarding `Cc1ccc(C2CC(c3cccc(NS(C)(=O)=O)c3)=NN2S(C)(=O)=O)cc1` (stereo not given), the inhibition is 0.27%.

As for `C/C(=N\NC(=O)c1cc(-c2ccc(O)cc2)nc2ccccc12)c1cccnc1`, the inhibition was -2.53%.

Take `CCO/C([O-])=N/c1c[n+](N2CCOCC2)no1`: the inhibition is -14.5% and -7.68%.
